PubChem BioAssay
Activity calls are given as the source filed them.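 How the source made its calls, unless noted: active means GFP response above 150% of the DMSO level; inconclusive means fewer than 70 events counted for a yeast strain; inactive means the rest.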

What was measured:
[1] = RPL19A-GFP modulators, yeast TOR pathway, confirmation, cell-based, S. cerevisiae, flow cytometry, cherry picks, mother/daughter gates (AID 2270;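 active means GFP response below 50% of the DMSO control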); settings: S. cerevisiae RPL19A-GFP strain, 3 h, at 10 µM, stronger effect = lower value, 100 = same GFP as DMSO wells
[2] = LAP4-GFP expression modulators in yeast, confirmation, cell-based, cherry picks, flow cytometry, mother/daughter gates (AID 2271;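 active means GFP response above 150% of the DMSO control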;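 further: ratio of sample to DMSO plate mean so 100% equals DMSO level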); settings: S. cerevisiae LAP4-GFP strain, 3 h, at 10 µM, stronger effect = higher value, 100 means same as DMSO control
In short: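 material = Alexa 633-stained baker's yeast GFP-fusion strain | amount = 0.2 OD600 cells | schedule = 30 °C, 3 h compound incubation, rotating | signal = GFP by flow cytometry | measure = per-gate (all, mother, daughter) GFP response vs DMSO | controls = positive rapamycin (400 ng/mL), negative DMSO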

[3] = modulators of MEP2-GFP levels in yeast, confirmation, S. cerevisiae, flow cytometry GFP, cherry picks (AID 2272;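 active means GFP response above 150% of the DMSO control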;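 further: ratio of well signal to plate DMSO mean so 100% equals DMSO level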); settings: S. cerevisiae MEP2-GFP strain, 3 h, at 10 µM, stronger effect = higher value
[4] = AGP1-GFP expression modulators, hit retest, confirmation, cell-based, flow cytometry, S. cerevisiae, cherry picks (AID 2273);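 further: median GFP channel fluorescence over the whole cell population gate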; settings: S. cerevisiae AGP1-GFP strain, 3 h, at 10 µM
[5] = modulators of CIT2-GFP expression in yeast, confirmation, S. cerevisiae, GFP fusion, cherry picks, mother/daughter gates (AID 2274); settings: S. cerevisiae CIT2-GFP strain, flow cytometry, 3 h, at 10 µM, stronger effect = higher value
[6] = measured here: daughter cell gate
[7] = measured here: mother cell gate
[8] = measured here: daughter cell gate response
[9] = measured here: mother cell gate response

Row | SMILES | GFP response vs DMSO [1] | GFP response vs DMSO [1, 6] [%] | GFP response vs DMSO [1, 7] [%] | GFP response relative to DMSO [2] | GFP response relative to DMSO [2, 8] [%] | GFP response relative to DMSO [2, 9] [%] | GFP response vs DMSO [3] | GFP response, % of DMSO [4] | GFP response, % of DMSO [5] | GFP response, % of DMSO [5, 6] [%] | GFP response, % of DMSO [5, 7] [%]
1 | COc1cc(CCN2C(=O)c3cccc4cccc(c34)C2=O)c(S(=O)(=O)NCCCO)cc1OC | 99.1% (inactive) | 98.5 | 99.7 | 95.3% (inactive) | 96.5 | 94.6 | 99.5% (inactive) | 93.6% (inactive) | 95% (inactive) | 96.4 | 93.3
2 | COc1cccc(C(=O)/C=C/c2ccc(SC)cc2)c1 | 98.6% (inactive) | 98.1 | 98.5 | 103% (inactive) | 104 | 103 | 100% (inactive) | 101% (inactive) | 99.7% (inactive) | 99.1 | 99.7
3 | CCSC1=NCCN1S(=O)(=O)c1ccc(F)cc1 | 98.8% (inactive) | 97.6 | 99 | 105% (inactive) | 101 | 106 | 103% (inactive) | 101% (inactive) | 93.4% (inactive) | 93.7 | 92.8
4 | N#C/C(=C\c1c(N(Cc2ccccc2)Cc2ccccc2)nc2ccccn2c1=O)C(N)=O | 98.4% (inactive) | 99.2 | 98.2 | 99.8% (inactive) | 97.2 | 102 | 102% (inactive) | 104% (inactive) | 106% (inactive) | 101 | 109
5 | CCCc1cc(N2CCN(c3ccccn3)CC2)n2nc(C)c(-c3ccccc3)c2n1 | 104% (inactive) | 101 | 104 | 142% (inactive) | 147 | 140 | 160% (inactive) | 109% (inactive) | 153% (active) | 154 | 148
6 | COc1ccc(OC)c(NC(=O)c2cccc3c2C(=O)N(C2CCCCC2)C3)c1 | 97.8% (inactive) | 98.4 | 98.4 | 92.8% (inactive) | 92.8 | 90.8 | 98.3% (inactive) | 97.8% (inactive) | 101% (inactive) | 103 | 98.5
7 | CCCOc1ccc(C(=O)NNC(=S)NC(=O)c2ccccc2)cc1 | 114% (inactive) | 111 | 113 | 149% (inactive) | 136 | 150 | 128% (inactive) | 98.3% (inactive) | 114% (inactive) | 116 | 108
8 | CN1Cc2sc(NC(=S)NC(=O)c3ccccc3)c(C#N)c2CC1(C)C | 99.5% (inactive) | 99.8 | 100 | 109% (inactive) | 104 | 111 | 133% (inactive) | 106% (inactive) | 109% (inactive) | 109 | 110
9 | CCCc1[nH]nc2c1C(c1ccccc1OCC)C(C#N)=C(N)O2 (stereo not drawn) | 98.4% (inactive) | 99.5 | 98 | 99.8% (inactive) | 98.7 | 101 | 100% (inactive) | 102% (inactive) | 99.1% (inactive) | 96.5 | 98.7
10 | CCOC(=O)CSC1=NC(=O)/C(=C/c2ccc(OC)cc2)S1 | 100% (inactive) | 92.5 | 98.2 | 154% (active) | 139 | 159 | 103% (inactive) | 102% (inactive) | 79.7% (inactive) | 79.4 | 71.8
11 | Cc1ccc(S(=O)(=O)Nc2cc(Cl)c(O)c3ncccc23)cc1 | 95.2% (inactive) | 94.2 | 97.1 | 122% (inactive) | 120 | 126 | 110% (inactive) | 91.2% (inactive) | 97.8% (inactive) | 100 | 96.8
12 | CCc1nnc(NC(=O)c2ccc(S(=O)(=O)N(CC)Cc3ccccc3)cc2)o1 | 98.4% (inactive) | 97.8 | 98.8 | 102% (inactive) | 105 | 99.5 | 102% (inactive) | 101% (inactive) | 105% (inactive) | 106 | 104
13 | CC(=O)c1ccc2c3c(cccc13)C(=O)N(c1c(C)nn(C)c1C)C2=O | 100% (inactive) | 100 | 101 | 97.7% (inactive) | 97.9 | 97.5 | 102% (inactive) | 100% (inactive) | 96.4% (inactive) | 98.3 | 96.8
14 | Cc1nnc(NC(=O)c2nc(S(=O)(=O)Cc3ccccc3C)ncc2Cl)s1 | 97.1% (inactive) | 96.4 | 94.4 | 98.9% (inactive) | 99 | 97.4 | 99.3% (inactive) | 98.2% (inactive) | 97.2% (inactive) | 97.6 | 96
15 | CCOC(=O)c1ccc(NC(=O)CCc2nc(-c3ccccc3Cl)no2)cc1 | 101% (inactive) | 100 | 102 | 103% (inactive) | 101 | 103 | 108% (inactive) | 97.5% (inactive) | 101% (inactive) | 102 | 98
16 | CCOc1ccc(Nc2nc(N(C)c3ccccc3)nc(N)c2[N+](=O)[O-])cc1 | 92.1% (inactive) | 94.7 | 91.7 | 96.5% (inactive) | 95 | 95.6 | 106% (inactive) | 113% (inactive) | 104% (inactive) | 104 | 106
17 | COc1ccc(CNC(=O)c2nc(S(=O)(=O)Cc3ccccc3)ncc2Cl)cc1 | 102% (inactive) | 104 | 101 | 107% (inactive) | 107 | 108 | 116% (inactive) | 103% (inactive) | 106% (inactive) | 106 | 105

Row | SMILES | GFP response vs DMSO [1] | GFP response vs DMSO [1, 6] [%] | GFP response vs DMSO [1, 7] [%] | GFP response relative to DMSO [2] | GFP response relative to DMSO [2, 8] [%] | GFP response relative to DMSO [2, 9] [%] | GFP response vs DMSO [3] | GFP response, % of DMSO [4] | GFP response, % of DMSO [5] | GFP response, % of DMSO [5, 6] [%] | GFP response, % of DMSO [5, 7] [%]
18 | NC(=O)C1CCN(C(=S)NCCc2ccccc2)CC1 | 97.3% (inactive) | 99.5 | 97.1 | 91.8% (inactive) | 91.3 | 93.4 | 99.3% (inactive) | 102% (inactive) | 101% (inactive) | 103 | 103
19 | CCOc1cc(/C=C2\N=C(C)OC2=O)cc(Br)c1OCCc1ccccc1 | 100% (inactive) | 99.8 | 101 | 102% (inactive) | 95 | 103 | 99.5% (inactive) | 97.3% (inactive) | 92.1% (inactive) | 92.7 | 88.6
20 | COc1ccc(-c2csc(NC(=O)c3ccco3)n2)cc1 | 98.4% (inactive) | 96.7 | 97.8 | 109% (inactive) | 102 | 109 | 104% (inactive) | 91.9% (inactive) | 99.3% (inactive) | 100 | 96.8
21 | CCOC(=O)C(=Cc1ccc(F)cc1)C(=O)OCC | 101% (inactive) | 101 | 100 | 107% (inactive) | 102 | 111 | 100% (inactive) | 96.7% (inactive) | 93.9% (inactive) | 94.8 | 92.3
22 | O=C(Oc1oc(-c2ccco2)nc1C=Nc1ccccc1)c1ccoc1 | 99.6% (inactive) | 99.8 | 96.9 | 198% (active) | 172 | 198 | 108% (inactive) | 98.2% (inactive) | 98.6% (inactive) | 103 | 91.5
23 | CC[n+]1c(/C=C/c2ccc(N(C)C)cc2)ccc2ccccc21 | 99.4% (inactive) | 96.6 | 96.5 | 105% (inactive) | 104 | 106 | 118% (inactive) | 101% (inactive) | 97.3% (inactive) | 97.4 | 96.8
24 | Cc1ccc(C2=NOC(=O)/C2=C\c2ccc(C)o2)cc1 | 101% (inactive) | 89.7 | 90.8 | 230% (active) | 134 | 224 | 110% (inactive) | 97% (inactive) | 87.2% (inactive) | 87.3 | 72.8
25 | O=C(COC(=O)c1n[nH]c2ccccc12)c1ccc(F)c(F)c1 | 97.1% (inactive) | 98.7 | 96.3 | 104% (inactive) | 97.5 | 106 | 103% (inactive) | 97% (inactive) | 98.6% (inactive) | 101 | 98.2
26 | CCOc1ccccc1N1CCN(C(=O)c2ccccc2)CC1 | 97.6% (inactive) | 98.5 | 98.8 | 101% (inactive) | 101 | 103 | 102% (inactive) | 101% (inactive) | 101% (inactive) | 100 | 99.1
27 | COc1cc(N2C(=O)C=CC2=O)c(OC)cc1Cl | 85.7% (inactive) | 90 | 75 | 303% (active) | 211 | 272 | 133% (inactive) | 108% (inactive) | 90% (inactive) | 96.5 | 79.4
28 | COc1cc(NC(=O)c2ccccc2)ccc1NC(=O)c1cc2ccccc2o1 | 98.7% (inactive) | 98.7 | 97.8 | 94.1% (inactive) | 97.5 | 92.3 | 103% (inactive) | 101% (inactive) | 100% (inactive) | 95.8 | 100
29 | O=C(c1ccccc1Br)N1CCN(c2ccccc2)CC1 | 104% (inactive) | 106 | 105 | 93.8% (inactive) | 92.5 | 97.2 | 109% (inactive) | 94.3% (inactive) | 93.9% (inactive) | 94.8 | 94.4
30 | O=[N+]([O-])/C=C/c1cn(Cc2ccc(F)cc2)c2ccccc12 | 103% (inactive) | 104 | 102 | 113% (inactive) | 110 | 115 | 105% (inactive) | 94.5% (inactive) | 104% (inactive) | 105 | 101
31 | Cc1cccc(NC(=O)c2ccccc2O)c1C | 97.3% (inactive) | 94.7 | 96.9 | 112% (inactive) | 104 | 116 | 99.3% (inactive) | 98.4% (inactive) | 95.8% (inactive) | 95.8 | 94.9
32 | Cc1[nH]n(-c2ccccc2)c(=O)c1C(c1ccccc1[N+](=O)[O-])C(C#N)C#N (stereo not drawn) | 106% (inactive) | 84.6 | 98.8 | 192% (active) | 168 | 195 | 112% (inactive) | 98.9% (inactive) | 98.4% (inactive) | 113 | 81.8
33 | O=C1[C@@H]2C3C=CC(O3)[C@@H]2C(=O)N1c1ccccc1 | 101% (inactive) | 102 | 100 | 107% (inactive) | 107 | 109 | 101% (inactive) | 107% (inactive) | 100% (inactive) | 101 | 100
